Assay [1] is described as follows: (§1) Ability for reversible inhibition of Walker 256 5-Fluoro-2'-deoxyuridine Phosphorylase. On the set-up: species or system Rattus norvegicus. To be noted: read-out: I50. Summed up: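 Walker 256 rat tumor FUDR phosphorylase (uridine-deoxyuridine phosphorylase) was assayed with 400 μM FUDR substrate in pH 5.9 arsenate-succinate buffer containing 10% Me2SO. The value is the inhibitor concentration giving 50% inhibition (I50).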

Assay [2] can be described thus: as §1. On the set-up: species or system Rattus norvegicus. To be noted: read-out: I 50. Summed up: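 Enzyme from Walker 256 rat tumor, assayed with 400 μM FUDR as substrate in pH 5.9 arsenate-succinate buffer with 10% Me2SO. Value reported as concentration giving 50% inhibition.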
The species named for assay [3] is Rattus norvegicus. In words: Irreversible inhibition of Walker 256 FUDR phosphorylase; expressed as Vo/Vi, velocity without inhibitor to that of velocity with inhibitor. Summed up: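 Walker 256 FUDR phosphorylase preincubated 20 min at ambient temperature with 20 μM (final) inhibitor in pH 5.9 arsenate-succinate buffer, 10% Me2SO, alongside zero-time tubes. Unbound inhibitor then removed by two 1-octanol extractions. Remaining activity assayed after adding 4 mM FUDR stock, stopped with 5% trichloroacetic acid, read as for reversible assay. V0/Vi of 2 corresponds to 50% inhibition.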

With `O=c1[nH]c(=O)n(CCCOc2ccccc2)cc1Cc1ccccc1`, the IC50 in assay [1] was determined as 5700 nM.
The same measure, in the same setting: with `Oc1ncc(Cc2cccc(OCc3ccccc3)c2)c(O)n1` the figure was 500 nM.
For `CCOc1cccc(Cc2cn(Cc3cccc(NC(=O)Nc4cccc(S(=O)(=O)F)c4)c3)c(=O)[nH]c2=O)c1`, the IC50 in assay [2] turned out to be 1100 nM. Also, in assay [3], the Ratio was 1.2.
`O=c1[nH]c(=O)n(Cc2ccccc2)cc1Cc1cccc(OCc2ccccc2)c1`: the IC50 in assay [1] is 2500 nM.
As to `CCOc1cccc(Cc2cn(Cc3ccc(NC(=O)c4cccc(S(=O)(=O)F)c4)cc3)c(=O)[nH]c2=O)c1`, the IC50 in assay [2] turned out to be 33000 nM. In assay [3], the Ratio is 1.
Turning to `COc1cccc(Cc2cnc(O)nc2O)c1`, in assay [1], the IC50 was found to be 1900 nM.
Take `CCOc1cccc(Cc2cn(Cc3cccc(NC(=O)c4ccccc4)c3)c(=O)[nH]c2=O)c1`: the Ratio in assay [3] was determined as 1.2. Besides, in assay [1], the IC50 amounted to 1200 nM.
For `Cn1cc(Cc2ccccc2)c(=O)[nH]c1=O`, the IC50 in assay [1] was 6200 nM.
On the same count and under the same terms, the figure for `CCOc1cccc(Cc2cn(Cc3ccc(NC(=O)c4ccccc4)cc3)c(=O)[nH]c2=O)c1` is 3800 nM.
As for `CCOc1cccc(Cc2cn(Cc3ccc(NC(=O)c4ccc(S(=O)(=O)F)cc4)cc3)c(=O)[nH]c2=O)c1`, the IC50 in assay [2] came out at 15000 nM. In addition, in assay [3], the Ratio was 1.
On the same counts, the results for `CCOc1cccc(Cc2cn(Cc3cccc(NC(=O)c4cccc(S(=O)(=O)F)c4)c3)c(=O)[nH]c2=O)c1` are 3200 nM and 1.1.
Regarding `Oc1ncc(Cc2ccccc2)c(O)n1`, in assay [1], the IC50 amounted to 5300 nM.
In the case of `CCOc1cccc(Cc2cn(Cc3cccc(NC(=O)Nc4ccc(S(=O)(=O)F)cc4)c3)c(=O)[nH]c2=O)c1`, in assay [2], the IC50 is 1900 nM. For the same compound, in assay [3], the Ratio was determined as 1.1.
Regarding `O=c1[nH]c(=O)n(Cc2ccccc2)cc1Cc1ccccc1`, the IC50 in assay [1] worked out at 2600 nM.
Take `CCOc1cccc(Cc2cnc(O)nc2O)c1`: in assay [2], the IC50 stood at 1400 nM.
In the case of `CCOc1cccc(Cc2cn(Cc3cccc(NC(=O)c4ccc(S(=O)(=O)F)cc4)c3)c(=O)[nH]c2=O)c1`, the IC50 in assay [2] was determined as 2500 nM. The Ratio in assay [3] was determined as 1.
As for `CCOc1cccc(Cc2cn(Cc3ccccc3)c(=O)[nH]c2=O)c1`, the IC50 in assay [2] was 1200 nM.

The values above are taken from ChEMBL document CHEMBL1122161, “Irreversible enzyme inhibitors. 202. Candidate active-site-directed irreversible inhibitors of 5-fluoro-2'-deoxyuridine phosphorylase from Walker 256 rat tumor derived from 1-benzyl-5-(3-ethoxybenzyl)uracil” (J Med Chem, 1982).
